In brackets after ≈: the same amount, converted by molar mass. Activity calls are given as the source filed them. The calls are words filed in the database; no cut-off is given here.
Tests used:
[1] = test system: Staphylococcus epidermidis; test: Antibacterial activity against methicillin-resistant Staphylococcus epidermidis 004-T1 by broth microdilution method; type: functional
In short: (§1)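 MIC by broth microdilution following CLSI guidelines, run in medium without added Ca2+ and with Ca2+ ions supplemented (level not given). Reference strains came from the Tarasevich State Research Institution collection of pathogenic microorganisms. Clinical MRSA/MRSE isolates came from the Russia Research Institute for Antibiotics Culture Collection.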

[2] = test system: Enterococcus faecalis; test: Antibacterial activity against Enterococcus faecalis ATCC 29212 in presence of Ca2+ by broth microdilution method; type: functional
[3] = test system: Staphylococcus aureus; test: Antibacterial activity against methicillin-resistant Staphylococcus aureus 86 in presence of Ca2+ by broth microdilution method; type: functional; in short: as §1
[4] = test system: Staphylococcus epidermidis; test: Antibacterial activity against methicillin-resistant Staphylococcus epidermidis C2001 by broth microdilution method; type: functional; in short: as §1
[5] = test system: Staphylococcus aureus; test: Antibacterial activity against methicillin-resistant Staphylococcus aureus 20450 by broth microdilution method; type: functional; in short: as §1
[6] = test system: Staphylococcus aureus; test: Antibacterial activity against Staphylococcus aureus ATCC 29213 in presence of Ca2+ by broth microdilution method; type: functional; in short: as §1
[7] = test system: Staphylococcus aureus; test: Antibacterial activity against Staphylococcus aureus ATCC 29213 by broth microdilution method; type: functional; in short: as §1
[8] = test system: Staphylococcus epidermidis; test: Antibacterial activity against methicillin-resistant Staphylococcus epidermidis 004-T1 in presence of Ca2+ by broth microdilution method; type: functional; in short: as §1
[9] = test system: Staphylococcus aureus; test: Antibacterial activity against methicillin-resistant Staphylococcus aureus 86 by broth microdilution method; type: functional; in short: as §1
[10] = test system: Staphylococcus aureus; test: Antibacterial activity against methicillin-resistant Staphylococcus aureus 71001 in presence of Ca2+ by broth microdilution method; type: functional; in short: as §1
[11] = test system: Staphylococcus aureus; test: Antibacterial activity against methicillin-resistant Staphylococcus aureus 88 by broth microdilution method; type: functional; in short: as §1
[12] = test system: Staphylococcus epidermidis; test: Antibacterial activity against methicillin-resistant Staphylococcus epidermidis C2001 in presence of Ca2+ by broth microdilution method; type: functional; in short: as §1
[13] = test system: Staphylococcus aureus; test: Ratio of MIC for Staphylococcus aureus ATCC 29213 in absence of Ca2+ to MIC for Staphylococcus aureus ATCC 29213 in presence of Ca2+; type: functional
[14] = test system: Candida albicans; test: Antifungal activity against Candida albicans ATCC 14053; type: functional, organism-based
[15] = test system: Staphylococcus aureus; test: Antibacterial activity against methicillin-resistant Staphylococcus aureus 71001 by broth microdilution method; type: functional; in short: as §1
[16] = test system: Staphylococcus epidermidis; test: Ratio of MIC for methicillin-resistant Staphylococcus epidermidis 004-T1 in absence of Ca2+ to MIC for methicillin-resistant Staphylococcus epidermidis 004-T1 in presence of Ca2+; type: functional
[17] = test system: Enterococcus gallinarum; test: Antibacterial activity against Enterococcus gallinarum VP4147 in presence of Ca2+ by broth microdilution method; type: functional
[18] = test system: Staphylococcus aureus; test: Antibacterial activity against methicillin-resistant Staphylococcus aureus 17 in presence of Ca2+ by broth microdilution method; type: functional; in short: as §1
[19] = test system: Staphylococcus epidermidis; test: Antibacterial activity against methicillin-resistant Staphylococcus epidermidis 20459 in presence of Ca2+ by broth microdilution method; type: functional; in short: as §1
[20] = test system: Staphylococcus aureus; test: Antibacterial activity against methicillin-resistant Staphylococcus aureus 20450 in presence of Ca2+ by broth microdilution method; type: functional; in short: as §1
[21] = test system: Escherichia coli; test: Antibacterial activity against Escherichia coli ATCC 25922; type: functional, organism-based; in short: as §1
[22] = test system: Staphylococcus epidermidis; test: Ratio of MIC for methicillin-resistant Staphylococcus epidermidis C2001 in absence of Ca2+ to MIC for methicillin-resistant Staphylococcus epidermidis C2001 in presence of Ca2+; type: functional
[23] = test system: Staphylococcus aureus; test: Antibacterial activity against methicillin-resistant Staphylococcus aureus 88 in presence of Ca2+ by broth microdilution method; type: functional; in short: as §1
[24] = test system: Aspergillus niger; test: Antifungal activity against Aspergillus niger ATCC 16404; type: functional, organism-based
[25] = test system: Enterococcus gallinarum; test: Antibacterial activity against Enterococcus gallinarum VP4147 by broth microdilution method; type: functional
[26] = test system: Staphylococcus aureus; test: Antibacterial activity against methicillin-resistant Staphylococcus aureus 17 by broth microdilution method; type: functional; in short: as §1
[27] = test system: Enterococcus faecalis; test: Antibacterial activity against Enterococcus faecalis ATCC 29212 by broth microdilution method; type: functional; in short: as §1
[28] = test system: Staphylococcus epidermidis; test: Antibacterial activity against methicillin-resistant Staphylococcus epidermidis 20459 by broth microdilution method; type: functional; in short: as §1
[29] = test system: Enterococcus gallinarum; test: Ratio of MIC for Enterococcus gallinarum VP4147 in absence of Ca2+ to MIC for Enterococcus gallinarum VP4147 in presence of Ca2+; type: functional
[30] = test system: Enterococcus faecalis; test: Ratio of MIC for Enterococcus faecalis ATCC 29212 in absence of Ca2+ to MIC for Enterococcus faecalis ATCC 29212 in presence of Ca2+; type: functional

Molecule `CC(C)CCCCCCC/C=C/CC(=O)N[C@@H](CC(=O)O)C(=O)N[C@@H]1C(=O)N2CCCC[C@@H]2C(=O)N[C@@H]([C@H](C)C(=O)O)C(=O)N[C@@H](CC(=O)O)C(=O)NCC(=O)N[C@@H](CC(=O)O)C(=O)NCC(=O)N[C@H](C(C)N)C(=O)N[C@@H](C(C)C)C(=O)N2CCC[C@H]2C(=O)N[C@@H]1C` (some centres undefined) has an MIC [1] of 32 µg/mL (≈ 24.5 µM), an MIC [2] of 8 µg/mL and an MIC [3] of 4 µg/mL. It also gave an MIC [4] of 16 µg/mL (≈ 12.3 µM), an MIC [5] of 16 µg/mL (≈ 12.3 µM) and an MIC [6] of 4 µg/mL. For the same molecule, the MIC [7] was 16 µg/mL (≈ 12.3 µM), the MIC [8] was 4 µg/mL and the MIC [9] was 16 µg/mL (≈ 12.3 µM). For the same molecule, the MIC [10] was 4 µg/mL, the MIC [11] was 16 µg/mL (≈ 12.3 µM) and the MIC [12] was 4 µg/mL. For the same molecule, the Ratio [13] was 2 - 8, the Activity [14] was “inactive” and the MIC [15] was 16 µg/mL (≈ 12.3 µM). For the same molecule, the Ratio [16] was 2 - 8, the MIC [17] was 4 to 8 µg/mL and the MIC [18] was 4 µg/mL. For the same molecule, the MIC [19] was 4 µg/mL, the MIC [20] was 2 µg/mL and the Activity [21] was “inactive”. The Ratio [22] was 2 - 8, the MIC [23] was 4 µg/mL and the Activity [24] was “inactive”.

`CCCCCCCCCC(=O)N[C@@H](Cc1c[nH]c2ccccc12)C(=O)N[C@@H](CC(N)=O)C(=O)N[C@@H](CC(=O)O)C(=O)N[C@@H]1C(=O)NCC(=O)N[C@@H](CCCN)C(=O)N[C@@H](CC(=O)O)C(=O)N[C@H](C)C(=O)N[C@@H](CC(=O)O)C(=O)NCC(=O)N[C@H](CO)C(=O)N[C@@H]([C@H](C)CC(=O)O)C(=O)N[C@@H](CC(=O)c2ccccc2N)C(=O)O[C@@H]1C` [DAPTOMYCIN] showed an MIC [1] of 1 µg/mL (≈ 0.617 µM), an MIC [4] of 1 µg/mL (≈ 0.617 µM) and an MIC [5] of 1 µg/mL (≈ 0.617 µM). It also gave an MIC [25] of 8 µg/mL (≈ 4.94 µM), an MIC [26] of 2 µg/mL (≈ 1.23 µM) and an MIC [7] of 0.5 µg/mL (≈ 0.309 µM). The MIC [27] was 4 µg/mL (≈ 2.47 µM), the MIC [9] was 1 µg/mL (≈ 0.617 µM) and the MIC [11] was 0.5 to 1 µg/mL (≈ 0.309 to 0.617 µM). For the same molecule, the MIC [15] was 0.5 to 1 µg/mL (≈ 0.309 to 0.617 µM) and the MIC [28] was 1 µg/mL (≈ 0.617 µM).

`CCC(C)CCCCCCC/C=C\CC(=O)N[C@@H](CC(=O)O)C(=O)N[C@@H]1C(=O)N2CCCC[C@@H]2C(=O)N[C@@H]([C@H](C)C(=O)O)C(=O)N[C@@H](CC(=O)O)C(=O)NCC(=O)N[C@@H](CC(=O)O)C(=O)NCC(=O)N[C@H](C(C)N)C(=O)N[C@@H](C(C)C)C(=O)N2CCC[C@H]2C(=O)N[C@@H]1C` (some centres undefined) gave an MIC [1] of 16 µg/mL (≈ 12.1 µM), an MIC [2] of 8 µg/mL and an MIC [3] of 2 µg/mL. For the same molecule, the MIC [4] was 4 to 8 µg/mL (≈ 3.03 to 6.07 µM), the MIC [5] was 8 µg/mL (≈ 6.07 µM) and the MIC [6] was 2 µg/mL. It also gave an MIC [25] of 16 µg/mL (≈ 12.1 µM), an MIC [26] of 8 µg/mL (≈ 6.07 µM) and an MIC [7] of 4 to 8 µg/mL (≈ 3.03 to 6.07 µM). For the same molecule, the MIC [27] was 16 µg/mL (≈ 12.1 µM), the MIC [8] was 4 µg/mL and the Ratio [29] was 2 - 8. It also gave an MIC [9] of 8 µg/mL (≈ 6.07 µM), an MIC [10] of 2 µg/mL and an MIC [11] of 8 µg/mL (≈ 6.07 µM). The Ratio [30] was 2 - 8, the MIC [12] was 2 µg/mL and the Ratio [13] was 2 - 8. The Activity [14] was “inactive”, the MIC [15] was 8 µg/mL (≈ 6.07 µM) and the Ratio [16] was 2 - 8. For the same molecule, the MIC [17] was 4 to 8 µg/mL, the MIC [18] was 4 µg/mL and the MIC [19] was 4 µg/mL. For the same molecule, the MIC [20] was 1 to 2 µg/mL, the Activity [21] was “inactive” and the Ratio [22] was 2 - 8. For the same molecule, the MIC [23] was 2 µg/mL and the Activity [24] was “inactive”.
